Experiments:
[1] = target: T1, Cannabinoid receptor 1 (Homo sapiens, UniProt P21554); assay: Displacement of [3H]-CP55940 from human CB1 receptor expressed in human HEK293-EBNA cells incubated for 60 mins by radioligand competitive binding assay based liquid scintillation counter; assay type: cell-based
[2] = target: T2, Cannabinoid receptor 2 (Homo sapiens, UniProt P34972); assay: Displacement of [3H]-CP55940 from N-terminal 3HA-tagged human CB2 receptor expressed in human HEK293-EBNA cells incubated for 60 mins by radioligand competitive binding assay based liquid scintillation counter; assay type: cell-based
T2 sequence (P34972 whole entry): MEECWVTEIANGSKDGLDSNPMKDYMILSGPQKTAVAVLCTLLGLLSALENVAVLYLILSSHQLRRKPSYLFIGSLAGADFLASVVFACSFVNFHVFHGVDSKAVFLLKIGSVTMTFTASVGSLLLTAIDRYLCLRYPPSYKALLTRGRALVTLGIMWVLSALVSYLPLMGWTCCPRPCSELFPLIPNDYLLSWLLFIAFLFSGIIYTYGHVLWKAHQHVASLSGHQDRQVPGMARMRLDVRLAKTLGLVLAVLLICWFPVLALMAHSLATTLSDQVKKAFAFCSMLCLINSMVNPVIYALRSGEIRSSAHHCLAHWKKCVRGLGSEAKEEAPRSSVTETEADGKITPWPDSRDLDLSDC

[3] = target: T2, Cannabinoid receptor 2; assay: Agonist activity at human CB2 receptor expressed in mouse AtT20 cells incubated for 60 mins by FLIPR membrane potential assay; assay type: functional, cell-based
[4] = target: T1, Cannabinoid receptor 1; assay: Agonist activity at human CB1 receptor expressed in mouse AtT20 cells assessed as maximal agonist effect by measuring fluorescence at 10 uM incubated for 60 mins by FLIPR membrane potential assay relative to CP55940; assay type: functional, cell-based
Procedure, shortened: (§1)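 AtT20 FlpIn cells stably expressing human CB1 or CB2, plated overnight in L-15 with 1% FBS. Loaded 60 min at 37 °C with FLIPR blue membrane potential dye, pH 7.4 buffer. Fluorescence (ex 530/em 565 nm) read every 2 s; 2 min baseline, then drug added. Change in fluorescence versus baseline minus vehicle (DMSO 0.1%/BSA 0.01% final), normalised to 1 μM CP55,940. Response taken at 10 μM where <50% change.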

[5] = target: T2, Cannabinoid receptor 2; assay: Agonist activity at human CB2 receptor expressed in mouse AtT20 cells assessed as maximal agonist effect by measuring fluorescence at 10 uM incubated for 60 mins by FLIPR membrane potential assay relative to CP55940; assay type: functional, cell-based; details: filed as agonist; procedure, shortened: as §1
[6] = target: T1, Cannabinoid receptor 1; assay: Agonist activity at CB1 receptor (unknown origin) expressed in human HEK293T cells co-expressing beta-arrestin2 assessed as beta-arrestin2 recruitment using furimazine as substrate by Nano-Glo live cell reagent assay; assay type: functional, cell-based
Procedure, shortened: (§2)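 βarr2 recruitment by NanoBiT split-luciferase complementation in HEK293T stably expressing CB1-βarr2 or CB2-βarr2. Nano-Glo Live Cell reagent (furimazine) equilibrated 10 min before compound, then luminescence monitored continuously 2 h. Stocks in methanol, diluted in MeOH/Opti-MEM. EC50 from four-parameter logistic fit. Duplicates in ≥3 independent experiments.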

[7] = target: T2, Cannabinoid receptor 2; assay: Agonist activity at CB2 receptor (unknown origin) expressed in human HEK293T cells co-expressing beta-arrestin2 assessed as beta-arrestin2 recruitment using furimazine as substrate by Nano-Glo live cell reagent assay; assay type: functional, cell-based; procedure, shortened: as §2
[8] = target: T1, Cannabinoid receptor 1; assay: Agonist activity at CB1 receptor (unknown origin) expressed in human HEK293T cells co-expressing beta-arrestin2 assessed as beta-arrestin2 recruitment by measuring maximal luminescence using furimazine as substrate at 100 uM by Nano-Glo live cell reagent assay relative to CP55940; assay type: functional, cell-based
Procedure, shortened: (§3)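 βarr2 recruitment by NanoBiT split-luciferase complementation in HEK293T stably expressing CB1-βarr2 or CB2-βarr2. Cells seeded on poly-D-lysine overnight, washed into Opti-MEM. Nano-Glo Live Cell reagent (furimazine) equilibrated 10 min, then compound added and luminescence followed 2 h. […] Value read at highest tested concentration, 100 μM. Duplicates, ≥3 independent experiments.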

[9] = target: T2, Cannabinoid receptor 2; assay: Agonist activity at CB2 receptor (unknown origin) expressed in human HEK293T cells co-expressing beta-arrestin2 assessed as beta-arrestin2 recruitment by measuring maximal luminescence using furimazine as substrate at 100 uM by Nano-Glo live cell reagent assay relative to CP55940; assay type: functional, cell-based; details: filed as agonist; procedure, shortened: as §3
[10] = target: T1, Cannabinoid receptor 1; assay: Agonist activity at human CB1 receptor expressed in mouse AtT20 cells at 10 uM incubated for 60 mins by FLIPR membrane potential assay; assay type: functional, cell-based; procedure, shortened: as §1
[11] = target: T1, Cannabinoid receptor 1; assay: Agonist activity at human CB1 receptor expressed in mouse AtT20 cells incubated for 60 mins by FLIPR membrane potential assay; assay type: functional, cell-based
[12] = Toxicity in C57BL/6J mouse assessed as reduction in body temperature at 10 mg/kg,ip measured after 2.5 hrs by radio-biotelemetry analysis; assay type: organism-based; details: in vivo
Procedure, shortened: (§4)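 Male C57BL/6J mice (four per cohort) fitted with intraperitoneal biotelemetry transmitters, 10 days' recovery. Compound in EtOH/polysorbate 80/saline (5:5:90) given i.p. at 10 μL/g after baseline vehicle injection; escalating doses 0.03 to 10 mg/kg, one every three days.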

[13] = Toxicity in C57BL/6J mouse assessed as reduction in body temperature at 0.1 mg/kg,ip measured after 2.5 hrs by radio-biotelemetry analysis; assay type: organism-based; details: in vivo; procedure, shortened: as §4
[14] = Toxicity in C57BL/6J mouse assessed as reduction in body temperature upto 10 mg/kg,ip measured after 2.5 hrs by radio-biotelemetry analysis; assay type: organism-based; details: in vivo; procedure, shortened: as §4

T1 sequence (P21554 whole entry): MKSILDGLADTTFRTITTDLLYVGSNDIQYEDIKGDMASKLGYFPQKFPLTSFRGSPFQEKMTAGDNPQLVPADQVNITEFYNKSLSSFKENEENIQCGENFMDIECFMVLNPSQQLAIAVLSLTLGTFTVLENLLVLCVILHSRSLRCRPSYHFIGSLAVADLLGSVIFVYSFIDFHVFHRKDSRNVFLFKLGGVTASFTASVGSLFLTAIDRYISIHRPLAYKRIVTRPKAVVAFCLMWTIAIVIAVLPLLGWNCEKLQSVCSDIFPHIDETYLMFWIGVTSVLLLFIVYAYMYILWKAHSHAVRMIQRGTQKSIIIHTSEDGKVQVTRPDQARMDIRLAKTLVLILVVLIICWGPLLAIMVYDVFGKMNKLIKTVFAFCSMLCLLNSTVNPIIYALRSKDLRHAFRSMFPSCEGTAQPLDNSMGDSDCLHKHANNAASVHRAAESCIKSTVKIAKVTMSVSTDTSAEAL

Compound	Ki [1] [nM]	Ki [2] [nM]	EC50 [3] [nM]	Emax [4] [%]	Emax [5] [%]	EC50 ([6]; read-out: EC50) [nM]	EC50 [7] [nM]	Emax [8] [%]	Emax [9] [%]	Activity [10] [%]	EC50 [11] [nM]	Emax ([4]; filed as agonist) [%]	Emax ([8]; filed as agonist) [%]	Activity [12]	Activity [13]	EC50 ([6]; read-out: pEC50 (converted)) [nM]	Activity [14]
CCCCCn1cc(C(=O)N[C@@H](Cc2ccccc2)C(N)=O)c2cccnc21	437	794	381	30	78	> 100000	766	6	52	< 50							
CCCCn1cc(C(=O)N[C@H](C(N)=O)C(C)C)c2cccnc21	501	891	202		100	> 60800	4620		88		1490	104	44				
CCCCn1cc(C(=O)N[C@H](C(N)=O)C(C)(C)C)c2ccccc21	1.34	1.32	6		103	139	4.44		92		6	115	756				
CCCCCn1cc(C(=O)N[C@H](C(N)=O)C(C)(C)C)c2cccnc21	3.94	20.4	7.1		108	147	22.2		102		5.8		544	Non-Toxic			
CCCCn1nc(C(=O)N[C@H](C(N)=O)C(C)(C)C)c2ccccc21	0.299	0.912	4.1		101	19	1.79		83		0.67	113	728		Toxic		
CCCCn1cc(C(=O)N[C@H](C(N)=O)C(C)(C)C)c2cccnc21	15.5	40.7	21		103	2890	120		85		88	117	406				
CCCCn1cc(C(=O)N[C@@H](Cc2ccccc2)C(N)=O)c2cccnc21	538	2190	319	19	79	> 1050	3630	< 5	53	< 50						1050	
CCCCn1nc(C(=O)N[C@H](C(N)=O)C(C)C)c2ccccc21	1.18	6.46	4.2		103	187	13.7		91		7.4	114	622				
CCCCCn1cc(C(=O)N[C@H](C(N)=O)C(C)C)c2cccnc21	49.5	251	47		93	4150	694		70		101	112	278				
CCCCn1nc(C(=O)N[C@@H](Cc2ccccc2)C(N)=O)c2ccccc21	25.1	39.8	6.8		99	1170	17		71		161	95	216				Toxic
CCCCn1cc(C(=O)N[C@@H](Cc2ccccc2)C(N)=O)c2ccccc21	307	148	40		92	15500	209		76		5100	93	50				
CCCCCn1cc(C(=O)c2cccc3ccccc23)c2ccccc21	2.56	9.55	22		87	35.5	7.3		58		18	116	310				
CCCCn1cc(C(=O)N[C@H](C(N)=O)C(C)C)c2ccccc21	12.2	77.6	28		106	3300	283		94		53	107	390				

Source: ChEMBL document CHEMBL5107959, “Structure-activity relationships of valine, tert-leucine, and phenylalanine amino acid-derived synthetic cannabinoid receptor agonists related to ADB-BUTINACA, APP-BUTINACA, and ADB-P7AICA” (RSC Med Chem, 2022)
